Screening results as filed in PubChem.
PDI turbidity – blocks human protein disulfide isomerase activity; P07237; PDI insulin aggregation turbidity, A650, 90 min; inhibition, % at 10 µM; 350,000 compounds, 0.052% hits; AID 588391;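 active = mean inhibition across replicates of 30% or more, whatever share of single replicates reach that level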
Target sequence (P07237 whole entry, looked up): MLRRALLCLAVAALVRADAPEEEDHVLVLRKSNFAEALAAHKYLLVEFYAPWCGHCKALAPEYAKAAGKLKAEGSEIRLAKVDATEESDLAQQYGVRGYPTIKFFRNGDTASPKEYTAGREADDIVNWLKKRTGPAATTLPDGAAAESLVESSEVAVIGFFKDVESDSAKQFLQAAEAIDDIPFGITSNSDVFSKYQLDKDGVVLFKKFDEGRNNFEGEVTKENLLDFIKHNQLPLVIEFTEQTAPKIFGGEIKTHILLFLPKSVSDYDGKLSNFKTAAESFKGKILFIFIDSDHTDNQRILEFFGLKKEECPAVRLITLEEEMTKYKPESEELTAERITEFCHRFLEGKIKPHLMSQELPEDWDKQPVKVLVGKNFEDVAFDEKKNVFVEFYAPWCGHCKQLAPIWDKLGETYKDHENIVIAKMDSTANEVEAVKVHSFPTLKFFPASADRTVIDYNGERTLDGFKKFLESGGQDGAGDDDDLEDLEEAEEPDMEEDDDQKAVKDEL
ERp5 block – ERp5 (human) disulfide isomerase inhibition; Q15084; ERp5 insulin aggregation, absorbance 650 nm, 90 min; inhibition, % at 9.99 µM; 350,000 compounds, 0.05% hits; AID 651711;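 active = mean replicate inhibition above about 25%, with every replicate also reaching it, limit read from the data, passing the limit was not always enough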
CAL PDZ FP-1 – blocks peptide binding to human CAL PDZ domain | Q9HD26 | purified CAL PDZ, TMR-peptide fluorescence polarization, 1 h | inhibition, % at 20 µM | 330,000 compounds, 0.02% hits;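 active = highest replicate inhibition of at least 40%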
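Test system: tagged CAL PDZ domain / Buffer or medium: sodium phosphate/NaCl buffer pH 7.4 with TCEP, IgG, Thesit / Reagent: TMR-labelled reporter peptide T*-PRC34 bound in PDZ groove / Compound dosing: single point, 20 µM / Schedule: 1 h incubation at room temperature before polarization reading / Technique: fluorescence polarization (mP) / Benchmarks: unlabelled peptide, DMSO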
Rin1 Abl inh – inhibitors of human Rin1-Abl protein interaction. P00519+Q13671. TR-FRET Rin1/Abl binding, biochemical. inhibition, % at 7.35 µM. 360,000 compounds, 0.4% hits; in the data active = inhibition above about 5%, passing the limit was not always enough
ERAP1 inh – inhibitors of human ERAP1 aminopeptidase; 340,000 compounds, 0.15% hits; inhibition, % at 10.7 µM; AID 652197; recombinant ERAP1, Leu-AMC fluorescence, 60 min;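 active = mean replicate inhibition of at least 30%, or all replicates individually reaching that 30% level; inactive = mean below 30% and not every replicate reaching it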
CAL PDZ FP-2 – inhibitors of human CAL PDZ peptide binding; purified CAL PDZ, TMR-peptide fluorescence polarization, 1 h; inhibition, % at 24.9 µM; 300,000 compounds, 0.92% hits; AID 602252;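 active = mean inhibition of at least 30% with at least half of replicates also reaching 30%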
Rin1 Abl conf – confirmation of inhibitors of human Rin1-Abl interaction; AID 602124; inhibition, % at 7.35 µM; 1,300 compounds, 49% hits; shares compounds with Rin1 Abl inh; TR-FRET Rin1-Abl binding, purified proteins; in the data active = inhibition above about 6.5%
GFP quench-1 – quenches GFP fluorescence, counter-screen for Rin1-Abl inhibitors; inhibitors/quenchers counterscreen; AID 602125; inhibition, % at 6.75 µM; 1,300 compounds, 8.5% hits; shares compounds with Rin1 Abl inh; in the data active = inhibition above about 6.5%;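 also: ABL1-eGFP fusion protein alone without its partner RIN1-SBP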
GFP quench DR – counter-screen for Rin1-Abl inhibitors: GFP quenchers, dose response | GFP fluorescence interference/quenching counterscreen | IC50, µM | 230 tested, under 10 active | shares compounds with Rin1 Abl inh;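 also: ABL1-eGFP fusion protein alone without its RIN1 binding partner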
GFP quench-2 – counter-screen for Rin1-Abl interaction inhibitors: GFP fluorescence quenching; shares compounds with Rin1 Abl inh; GFP fluorescence quenching counterscreen, biochemical; IC50, µM; 25 tested, under 10 active
Hits are given with their value. Compounds with a hit are over-represented: about 1.1% of the library has one in this group of screens. Unless noted, no rule for the calls is given here.

How did COC(=O)c1ccc(NC(=O)c2sc3nc(-c4ccccc4)cn3c2C)cc1 do in these assays?
PDI turbidity: inactive; CAL PDZ FP-1: inactive; Rin1 Abl inh: inactive

What do the screens show for `CC(=O)c1ccccc1C(=O)N1CCCC(CCC(=O)N2CCN(c3ccccn3)CC2)C1` (centres undefined)?
PDI turbidity: inactive; ERp5 block: inactive; CAL PDZ FP-1: inactive; Rin1 Abl inh: 7.9; ERAP1 inh: inactive; CAL PDZ FP-2: inactive; Rin1 Abl conf: inactive; GFP quench-1: inactive

What do the screens show for `O=C(CSc1nnc(CNC(=O)c2cccs2)o1)Nc1ccccc1`?
PDI turbidity: inactive; ERp5 block: inactive; CAL PDZ FP-1: inactive; Rin1 Abl inh: inactive; ERAP1 inh: inactive; CAL PDZ FP-2: inactive

What do the screens show for `Cc1ccc(S(=O)(=O)NCCCCCCNS(=O)(=O)c2ccc(C)cc2)cc1`?
PDI turbidity: inactive; ERp5 block: inactive; Rin1 Abl inh: inactive; ERAP1 inh: inactive

How did C#CCOCCOCCOCCNc1nc(N2CCN(C(=O)CCCCCCCCCCNC(=O)[C@H](CCCCN)n3cc(CCCC(=O)O)nn3)CC2)nc(N2CCN(C(=O)CCCCCCCCCCNC(=O)[C@H](CCCN=C(N)N)n3cc(C[C@@H](C)CC)nn3)CC2)n1 do in these assays?
PDI turbidity: inactive; CAL PDZ FP-1: inactive; Rin1 Abl inh: inactive; CAL PDZ FP-2: inactive

What do the screens show for `Oc1c(CN2CCCCC2)ccc2cccnc12`?
PDI turbidity: inactive; ERp5 block: inactive; CAL PDZ FP-1: inactive; Rin1 Abl inh: 34; ERAP1 inh: inactive; CAL PDZ FP-2: inactive; Rin1 Abl conf: inactive; GFP quench-1: inactive

Results for CC(Sc1nc2ccccc2s1)C(=O)NCc1ccc2c(c1)OCO2 (centres undefined) ?
PDI turbidity: inactive; ERp5 block: inactive; CAL PDZ FP-1: inactive; Rin1 Abl inh: inactive; ERAP1 inh: inactive; CAL PDZ FP-2: inactive

What do the screens show for `COc1ccc(/C=N/NC(=O)CCN2CCN(c3ccccc3)CC2)c(OC)c1OC`?
PDI turbidity: inactive; CAL PDZ FP-1: inactive; Rin1 Abl inh: inactive; CAL PDZ FP-2: inactive

Results for Cc1cccc(C(=O)N2CCCC(CCC(=O)N3CCN(c4ccccn4)CC3)C2)c1 (centres undefined) ?
PDI turbidity: inactive; ERp5 block: inactive; CAL PDZ FP-1: inactive; Rin1 Abl inh: 8.8; ERAP1 inh: inactive; CAL PDZ FP-2: inactive; Rin1 Abl conf: inactive; GFP quench-1: inactive

How did CC[C@]12c3[nH]c4ccc(OC)cc4c3CCN1C(=O)C(CC(=O)NCc1cccc(C(F)(F)F)c1)C[C@@H]2C(=O)N1CCN(C(=O)c2ccco2)CC1 (some centres undefined) do in these assays?
PDI turbidity: inactive; ERp5 block: inactive; CAL PDZ FP-1: inactive; Rin1 Abl inh: 18.1; ERAP1 inh: inactive; CAL PDZ FP-2: inactive; Rin1 Abl conf: 21.2; GFP quench-1: inactive; GFP quench DR: inactive

How did COc1cc(CNCCc2ccccc2F)ccc1OCc1ccc(Cl)nc1 do in these assays?
PDI turbidity: inactive; CAL PDZ FP-1: inactive; Rin1 Abl inh: 7.5; CAL PDZ FP-2: inactive; Rin1 Abl conf: 7.2; GFP quench-1: inactive

What do the screens show for `Cc1cc(C(=O)N/N=C/c2ccc(O)c(O)c2O)c(C)n1-c1ccccc1`?
PDI turbidity: inactive; ERp5 block: inactive; CAL PDZ FP-1: inactive; Rin1 Abl inh: 20; ERAP1 inh: inactive; CAL PDZ FP-2: inactive; Rin1 Abl conf: 11; GFP quench-1: 7.8

Results for Cn1cc(CCOCc2ccccc2)c2ccccc21 ?
ERp5 block: inactive; ERAP1 inh: inactive

What do the screens show for `Cn1nnnc1SCC(=O)Nc1ccc(Oc2ccccc2)cc1`?
PDI turbidity: inactive; CAL PDZ FP-1: inactive; Rin1 Abl inh: inactive; CAL PDZ FP-2: inactive

Results for Cc1ccc2cc(NC(=O)CC(CC(=O)O)c3ccccc3)ccc2n1 (centres undefined) ?
PDI turbidity: inactive; ERp5 block: inactive; CAL PDZ FP-1: inactive; Rin1 Abl inh: 8.6; ERAP1 inh: inactive; CAL PDZ FP-2: inactive; Rin1 Abl conf: inactive; GFP quench-1: inactive

How did CCCCN(C)C(=O)c1ccc(Nc2nc(C(N)Cc3ccc(C(F)(F)F)cc3)cs2)nc1 (centres undefined) do in these assays?
PDI turbidity: inactive; ERp5 block: inactive; Rin1 Abl inh: 8.1; ERAP1 inh: inactive; Rin1 Abl conf: inactive; GFP quench-1: inactive

Results for O=C(C(Cl)Cl)N1CCN(Cc2ccc3c(c2)OCO3)CC1 ?
PDI turbidity: inactive; ERp5 block: inactive; CAL PDZ FP-1: inactive; Rin1 Abl inh: 6.9; ERAP1 inh: inactive; CAL PDZ FP-2: inactive; Rin1 Abl conf: inactive; GFP quench-1: inactive

Results for O=C(CCN1CCCCC1)N[C@@H]1CC[C@H](CCNS(=O)(=O)c2ccccc2)O[C@@H]1CO ?
ERp5 block: inactive; ERAP1 inh: inactive

What do the screens show for `COC(=O)CCCCC1SCC2NC(=O)NC21` (centres undefined)?
PDI turbidity: inactive; ERp5 block: inactive; CAL PDZ FP-1: inactive; Rin1 Abl inh: 11.9; ERAP1 inh: inactive; CAL PDZ FP-2: inactive; Rin1 Abl conf: 16.1; GFP quench-1: inactive

What do the screens show for `COCc1cc(CN2CCCC2)c(O)c2ncccc12`?
PDI turbidity: inactive; CAL PDZ FP-1: inactive; Rin1 Abl inh: 22; CAL PDZ FP-2: inactive; Rin1 Abl conf: inactive; GFP quench-1: inactive

Results for Oc1c(CN2CCCCC2)cc(COCc2ccccc2)c2cccnc12 ?
PDI turbidity: inactive; CAL PDZ FP-1: inactive; Rin1 Abl inh: 14; CAL PDZ FP-2: inactive; Rin1 Abl conf: inactive; GFP quench-1: inactive

Results for Cc1occc1C(=O)N1CCCC(N2CCN(c3ccccc3F)CC2)C1 (centres undefined) ?
PDI turbidity: inactive; ERp5 block: inactive; CAL PDZ FP-1: inactive; Rin1 Abl inh: 11; ERAP1 inh: inactive; CAL PDZ FP-2: inactive; Rin1 Abl conf: inactive; GFP quench-1: inactive

Results for CN(C)CCC(C(=O)c1ccccc1)c1ccncc1 (centres undefined) ?
PDI turbidity: inactive; ERp5 block: inactive; CAL PDZ FP-1: inactive; Rin1 Abl inh: inactive; ERAP1 inh: inactive; CAL PDZ FP-2: inactive

How did Cc1ccc(C)c(NC(=O)CCc2c(C)nn(-c3ccc(N4CCCCC4)nn3)c2C)c1 do in these assays?
PDI turbidity: inactive; ERp5 block: inactive; CAL PDZ FP-1: inactive; Rin1 Abl inh: 12.0; ERAP1 inh: inactive; CAL PDZ FP-2: inactive; Rin1 Abl conf: inactive; GFP quench-1: inactive

How did Cc1nn(C)c(C)c1S(=O)(=O)Nc1ccc2c(c1)OCO2 do in these assays?
PDI turbidity: inactive; CAL PDZ FP-1: inactive; Rin1 Abl inh: inactive; CAL PDZ FP-2: inactive
